Laboratory results taken from PubChem BioAssay AID1656 (Sanford-Burnham Center for Chemical Genomics, 2009).
Among all 240,000 compounds or so, about 950 (0.4%) were called active.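 How the source made its calls: active means lipid droplet intensity inhibited by at least 50%, with more than 500 cells counted; inconclusive means wells with under 300 cells, treated as cytotoxic; inactive means the rest.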 What follows is part of a selection rich in actives, with near analogues and random picks from the rest.

Test: oleate-induced lipid droplet accumulation in AML12 cells – imaging, high-throughput imaging, BODIPY stain, primary screen (AID 1656);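 on cell count: cells counted across two imaged fields per well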
Conditions: AML12 mouse hepatocytes, oleate lipid droplets, at 6.5 µM; cell count: measured here: cell count, cytotoxicity flag; inhibition: stronger effect = higher value
In short: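 Technique: fluorescence imaging, 20x objective, two fields per well / Assay system: AML12 hepatocytes (mouse) / Measure: % inhibition of lipid droplet signal / Doses: 6.5 µM single-point dosing / Incubation: overnight exposure / Reagent: 100 µM oleic acid challenge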
For COc1ccc(CCNC(=O)CS(=O)(=O)Cc2nc(-c3ccc(C)cc3)oc2C)cc1OC, the cell count was 750 cells and the inhibition was 11.2% (inactive).
With COc1ccccc1NC(=O)CCCc1c[nH]c2ccccc12 the cell count was 740 cells and the inhibition was -19.1% (inactive).
For CCOC(=O)C1(Cc2ccccc2C)CCCN(C(=O)CCc2c(C)noc2C)C1 (stereo not given), the cell count was 656 cells and the inhibition was -27.4% (inactive).
For COC(=O)c1cc(NS(=O)(=O)c2ccc3c(c2)c(=O)n(C)c(=O)n3C)cc(C(=O)OC)c1, the cell count was 716 cells and the inhibition was -11.5% (inactive).
In the case of CN(C)c1ccc(/C=N/Nc2cc(N3CCOCC3)nc(N3CCOCC3)n2)cc1, the cell count is reported as 716 cells and the inhibition is reported as -2.2% (inactive).
In the case of COc1ccc(-c2csc(-c3cccs3)n2)cc1OC, the cell count is reported as 713 cells and the inhibition is reported as 8.5% (inactive).
With CCC(C)[C@H](NC(=O)N1CCn2c1nc1ccccc12)C(=O)NCc1ccc(OC)cc1 (stereo not given in full) the cell count was 712 cells and the inhibition was 28% (inactive).
In the case of COc1ccc(Cl)cc1NC(=O)CN(C)C(=O)CNC(=O)C12CC3CC(CC(C3)C1)C2, the cell count is reported as 778 cells and the inhibition is reported as 18.1% (inactive).
For CC(C)(COC(=O)Nc1ccccc1)COC(=O)Nc1ccccc1, the cell count was 842 cells and the inhibition was 2% (inactive).
In the case of CS(=O)(=O)N(CC(=O)N1CCOCC1)c1cccc(Cl)c1Cl, the cell count is reported as 792 cells and the inhibition is reported as -9.9% (inactive).
In the case of CN(CC1CCCN(CCc2cccc(C(F)(F)F)c2)C1)C(=O)c1ccc2nc[nH]c2c1 (stereo not given), the cell count is reported as 744 cells and the inhibition is reported as -11.4% (inactive).
In the case of COc1ccc(C(=O)NC2CCCc3c2cnn3-c2cccc(C)c2C)c(OC)n1 (stereo not given), the cell count is reported as 767 cells and the inhibition is reported as -1.4% (inactive).
With CN(CC1CCCO1)S(=O)(=O)c1ccc(C(=O)Nc2ccc(F)cc2)cc1 (stereo not given) the cell count was 687 cells and the inhibition was -1.2% (inactive).
For C=C(C)Cn1c(N2CCCC2)nc2c1c(=O)[nH]c(=O)n2C, the cell count was 632 cells and the inhibition was -2.2% (inactive).
In the case of Cc1cc(Nc2ccc(N3CCOCC3)cc2)c2cccc(C)c2n1, the cell count is reported as 761 cells and the inhibition is reported as 11.3% (inactive).
For COc1ccc(-c2c(C#Cc3ccccc3)c3ccccc3n2C)cc1, the cell count was 742 cells and the inhibition was -11.3% (inactive).
In the case of COc1ccc(CCNC(=O)CCCCCNC(=O)N2CCn3c2nc2ccccc23)cc1OC, the cell count is reported as 692 cells and the inhibition is reported as 0.7% (inactive).
For Cc1sc2nc(SCCO)n(-c3ccccc3)c(=O)c2c1C, the cell count was 835 cells and the inhibition was -15% (inactive).
With CCOC(=O)C1=C(CC)OC(N)=C(C#N)C1c1ccc(F)cc1F (stereo not given) the cell count was 769 cells and the inhibition was 70.2% (active).
With CCc1ccc(NC(=O)C(C)OC(=O)/C=C/c2cccc([N+](=O)[O-])c2)cc1 (stereo not given) the cell count was 651 cells and the inhibition was 60% (active).
In the case of CSc1ccccc1C(=O)NCc1ccccc1, the cell count is reported as 673 cells and the inhibition is reported as 4% (inactive).
For CCn1c(=S)sc2c(=O)n(CC(=O)Nc3cccc(Br)c3)c(C)nc21, the cell count was 740 cells and the inhibition was 8.5% (inactive).
In the case of Cc1c2cnn(CC(=O)NCCCN3CC(C)CC(C)C3)c(=O)c2c(C)n1Cc1ccc(Cl)cc1 (stereo not given), the cell count is reported as 643 cells and the inhibition is reported as -27.4% (inactive).
For COc1ccc(CCNC(=O)C(=O)NCC2OCCN2S(=O)(=O)c2cccs2)cc1OC (stereo not given), the cell count was 689 cells and the inhibition was -12.1% (inactive).
With CCCc1cc(=O)oc2cc(OCC(=O)Nc3ccc(CN4CCOCC4)cc3)c(Cl)cc12 the cell count was 636 cells and the inhibition was -0.7% (inactive).
In the case of Cc1c(C(=O)NCC(c2ccco2)N2CCCC2)oc2ccc(Cl)cc12 (stereo not given), the cell count is reported as 736 cells and the inhibition is reported as 2.8% (inactive).
For Cc1ccc(Nc2ccc(C(N)=O)cc2[N+](=O)[O-])cc1, the cell count was 630 cells and the inhibition was -6.1% (inactive).
With COc1cccc(CNC(=O)Cn2c(=O)oc3cc(S(=O)(=O)N4CCCCC4)ccc32)c1 the cell count was 692 cells and the inhibition was 25.1% (inactive).
With COc1cccc(/C=C(/CC(=O)Nc2ccc(N3CCOCC3)cc2)c2nc3ccccc3s2)c1 the cell count was 578 cells and the inhibition was 77.8% (active).
With CCC(C)(C)NC(=O)C(c1ccc(OC)cc1)N(C(=O)CCC(=O)Nc1cc(C)on1)c1ccc(OC)cc1OC (stereo not given) the cell count was 774 cells and the inhibition was 2.5% (inactive).
With CC(=O)c1ccc(N2CCN(C(=O)C3CCN(S(=O)(=O)c4ccc5c(c4)CC(C)N5C(=O)C4CC4)CC3)CC2)cc1 (stereo not given) the cell count was 672 cells and the inhibition was -0.3% (inactive).
With COc1cc2c(cc1OC)CN(C(=O)c1cc(S(=O)(=O)N3CCCCC3)ccc1Cl)CC2 the cell count was 813 cells and the inhibition was -18.7% (inactive).
With COc1cc(/C=N/NC(=O)c2ccoc2C)ccc1OCCN1CCCCC1 the cell count was 729 cells and the inhibition was 4.7% (inactive).
For CCOc1ccccc1NC(=S)N1CCN(c2cccc(C)c2C)CC1, the cell count was 777 cells and the inhibition was -21% (inactive).
In the case of CCOC(=O)C1=C(C)OC(N)=C(C#N)C1c1cncc(-c2ccc(F)cc2)c1 (stereo not given), the cell count is reported as 619 cells and the inhibition is reported as -2.2% (inactive).
For CC(NC(=O)CNC(=O)Cc1cccc2ccccc12)c1ccc(S(N)(=O)=O)cc1 (stereo not given), the cell count was 734 cells and the inhibition was 13.3% (inactive).
In the case of COCn1c(C(O)c2ccccc2)cc2ccccc21 (stereo not given), the cell count is reported as 813 cells and the inhibition is reported as -9.2% (inactive).
For CCOc1ccc(NC(=O)CCCCCN2C(=O)[C@@H]3Cc4ccccc4CN3C2=O)cc1, the cell count was 676 cells and the inhibition was 11.7% (inactive).
For COc1cc(/C=N/NC(=O)c2cccnc2)ccc1OC(=O)c1cccc(Br)c1, the cell count was 669 cells and the inhibition was -11.9% (inactive).
With COc1cccc(N2CCN(c3ccc4nnc(CCC(=O)N5CCN(C)CC5)n4n3)CC2)c1 the cell count was 633 cells and the inhibition was -28.1% (inactive).
